Reference: ChEMBL document CHEMBL1145957 (J Med Chem, 2003)

How the values were obtained:
[1] = test system: Trypanosoma cruzi; assay: Percent inhibition in vitro against intracellular form of Trypanosoma cruzi at 30 uM concentration; type: functional
Summary of the method: (§1)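 T. cruzi Y strain (MHOM/BR/OO/Y) trypomastigotes, grown in L6 myoblast cultures, infect mouse peritoneal macrophages in medium with drug from 90 to 3 μM. Incubation 72 h at 37 °C. Activity read as percent of infected macrophages in treated cultures.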

[2] = test system: Trypanosoma cruzi; assay: Percent inhibition in vitro against intracellular form of Trypanosoma cruzi at 90 uM concentration; type: functional; summary of the method: as §1
[3] = test system: Trypanosoma cruzi; assay: Percent inhibition in vitro against intracellular form of Trypanosoma cruzi at 10 uM concentration; type: functional; summary of the method: as §1
[4] = test system: Trypanosoma cruzi; assay: Effective dose against Trypanosoma cruzi; type: functional
[5] = test system: Trypanosoma cruzi; assay: Percent inhibition in vitro against intracellular form of Trypanosoma cruzi at 3 uM concentration; type: functional; summary of the method: as §1
[6] = test system: Trypanosoma cruzi; assay: In vitro percent inhibition against mouse peritoneal macrophages infected with Trypanosoma cruzi at 25 uM concentration; Toxic for macrophage; type: functional, organism-based
Summary of the method: (§2)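 Mouse peritoneal macrophages seeded at 30 000 cells/well. After 24 h, about 100 000 T. cruzi Tulahen CL2 trypomastigotes per well added with 2-fold drug dilutions. Incubated 4 days at 37 °C, 5% CO2; uninfected cultures treated alike. Reduction of total parasite load (free trypomastigotes plus intracellular amastigotes) versus untreated controls scored microscopically.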

[7] = test system: Leishmania infantum; assay: In vitro percent inhibition against mouse peritoneal macrophages infected with Leishmania infantum at 12.5 uM concentration; type: functional
Summary of the method: (§3)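 Primary mouse peritoneal macrophages seeded at 30 000 cells/well. After 24 h, spleen-derived L. infantum (MOHM/MA BE/67) amastigotes added at a 10:1 infection ratio with 2-fold drug dilutions. Incubated 5 days at 37 °C, 5% CO2; uninfected cultures treated in parallel. Total parasite load or infected-macrophage count scored microscopically on Wright-stained slides, versus untreated controls.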

[8] = test system: Trypanosoma cruzi; assay: In vitro percent inhibition against mouse peritoneal macrophages infected with Trypanosoma cruzi at 6.2 uM concentration; type: functional; summary of the method: as §2
[9] = test system: Trypanosoma cruzi; assay: In vitro percent inhibition against mouse peritoneal macrophages infected with Trypanosoma cruzi at 12.5 uM concentration; type: functional; summary of the method: as §2
[10] = test system: Homo sapiens (MRC-5 cells); assay: Concentration that cause cytotoxicity at 25 uM concentration
[11] = test system: Homo sapiens (MRC-5 cells); assay: Concentration that cause cytotoxicity at 3.1 uM concentration
[12] = test system: Homo sapiens (MRC-5 cells); assay: Concentration that cause cytotoxicity at 1.5 uM concentration
[13] = test system: Leishmania infantum; assay: In vitro percent inhibition against mouse peritoneal macrophages infected with Leishmania infantum at 3.1 uM concentration; type: functional; summary of the method: as §3
[14] = test system: Leishmania infantum; assay: In vitro percent inhibition against mouse peritoneal macrophages infected with Leishmania infantum at 25 uM concentration; Toxic for macrophage; type: functional, organism-based; summary of the method: as §3
[15] = test system: Homo sapiens (MRC-5 cells); assay: Concentration that cause cytotoxicity at 12.5 uM concentration
[16] = test system: Leishmania infantum; assay: In vitro percent inhibition against mouse peritoneal macrophages infected with Leishmania infantum at 6.2 uM concentration; type: functional; summary of the method: as §3
[17] = test system: Trypanosoma brucei; assay: Effective concentration in vitro against the bloodstream trypomastigote form of Trypanosoma brucei; type: functional, organism-based
Summary of the method: (§4)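 T. brucei brucei AnTat 1.9 bloodstream forms kept cell-free at 10⁵ trypanosomes/mL. Drug added in 10-fold dilutions, 50 to 0.01 μM final, 16 replicates per dilution and control. Incubated 48 h at 37 °C, 5% CO2.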

[18] = test system: Trypanosoma brucei; assay: Minimum effective concentration in vitro against the bloodstream trypomastigote form of Trypanosoma brucei; type: functional; settings: read-out: MEC; summary of the method: as §4
[19] = test system: Trypanosoma cruzi; assay: In vitro percent inhibition against mouse peritoneal macrophages infected with Trypanosoma cruzi at 3.1 uM concentration; type: functional; summary of the method: as §2
[20] = test system: Leishmania infantum; assay: In vitro percent inhibition against mouse peritoneal macrophages infected with Leishmania infantum at 25 uM concentration; type: functional; summary of the method: as §3
[21] = test system: Trypanosoma cruzi; assay: In vitro percent inhibition against mouse peritoneal macrophages infected with Trypanosoma cruzi at 25 uM concentration; type: functional; summary of the method: as §2
[22] = test system: Homo sapiens (MRC-5 cells); assay: Concentration that cause cytotoxicity at 6.2 uM concentration
[23] = test system: Homo sapiens (MRC-5 cells); assay: Concentration that cause cytotoxicity at 3.1 uM concentration in human MRC-5 cells
[24] = test system: Homo sapiens (MRC-5 cells); assay: Concentration that cause cytotoxicity at 12.5 uM concentration in human MRC-5 cells
[25] = test system: Homo sapiens (MRC-5 cells); assay: Concentration that cause cytotoxicity at 25 uM concentration in human MRC-5 cells
[26] = test system: Homo sapiens (MRC-5 cells); assay: Concentration that cause cytotoxicity at 6.2 uM concentration in human MRC-5 cells
[27] = test system: Leishmania donovani; assay: Percent inhibition in vitro against intracellular form of Leishmania donovani at 90 uM concentration; type: functional
Summary of the method: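 Hamster-spleen-derived L. donovani (MHOM/ET/67/L82) amastigotes infect mouse peritoneal macrophages in chamber slides. Infected cells kept with drug across 90–3 μM in quadruplicate for 7 days at 37 °C. Activity taken as percentage of macrophages cleared of amastigotes; sodium stibogluconate served as positive control.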

Row | Compound | inhibition at 6.2 µM [8] | inhibition at 25 µM [10] | inhibition at 12.5 µM [15] | inhibition at 6.2 µM [16] | EC50 [17] | minimal effective concentration [18] | inhibition at 25 µM [20] | inhibition at 25 µM [21] | other results
1 | Cn1c([N+](=O)[O-])cnc1/C=N/N=C(/N)S |  |  |  |  |  |  |  |  | inhibition at 30 µM [1]: 93%; inhibition at 90 µM [2]: 99%; inhibition at 10 µM [3]: 71%; ED50 [4]: 3.3 µM; inhibition at 3 µM [5]: 54%
2 | Cn1c([N+](=O)[O-])cnc1S(C)(=O)=O | 0% | 85% | 29% | 0% | 8000 nM | > 49 µM |  |  | inhibition [6]: Toxic for macrophage; inhibition at 12.5 µM [7]: 0%; inhibition at 12.5 µM [9]: 0%; inhibition at 3.1 µM [11]: 28%; inhibition at 1.5 µM [12]: 21%; inhibition at 3.1 µM [13]: 0%; inhibition [14]: Toxic for macrophage; inhibition at 3.1 µM [19]: 0%
3 | N/C(S)=N/N=C/c1ccc([N+](=O)[O-])s1 | 40% | 0% | 0% | 0% |  |  | 40% | 90% | inhibition at 3.1 µM [11]: 0%; inhibition at 6.2 µM [22]: 0%
4 | NC(=O)N/N=C/c1ccc([N+](=O)[O-])o1 [NITROFURAZONE] | 40% |  |  | 0% |  | 5 µM | 0% | 99% | Inhibition [23]: 0%; Inhibition [24]: 0%; Inhibition [25]: 0%; Inhibition [26]: 0%
5 | Cn1c([N+](=O)[O-])cnc1-c1nnc(NC(=O)C(F)(F)F)s1 |  |  |  |  |  | 31 µM |  |  | 
6 | Cn1c(-c2nnc(N)s2)nc(C(F)(F)F)c1[N+](=O)[O-] |  |  |  |  | 25000 nM | > 34 µM |  |  | 
7 | Cn1c(-c2nnc(N)s2)nc(Sc2ccccc2)c1[N+](=O)[O-] | 0% | 40% | 3% | 0% |  |  | 0% | 80% | inhibition at 12.5 µM [7]: 0%; inhibition at 12.5 µM [9]: 60%; inhibition at 3.1 µM [13]: 0%; inhibition at 6.2 µM [22]: 0%; inhibition at 3.1 µM [19]: 0%
8 | Cc1ccc(C(=O)Nc2ccc(S(=O)(=O)O)c3cc(S(=O)(=O)O)cc(S(=O)(=O)O)c23)cc1NC(=O)c1cccc(NC(=O)Nc2cccc(C(=O)Nc3cc(C(=O)Nc4ccc(S(=O)(=O)O)c5cc(S(=O)(=O)O)cc(S(=O)(=O)O)c45)ccc3C)c2)c1 [SURAMIN] |  |  |  |  | 20 nM | 0.8 µM |  |  | 
9 | Cn1c(-c2nnc(N)s2)nc(Br)c1[N+](=O)[O-] |  |  |  |  | 500 nM | 3.3 µM |  |  | 
10 | CC(=O)Nc1nnc(-c2ncc([N+](=O)[O-])n2C)s1 | 99% | 0% | 0% | 0% | 200 nM | 1.6 µM | 40% | 99% | inhibition at 12.5 µM [7]: 40%; inhibition at 12.5 µM [9]: 99%; inhibition at 3.1 µM [13]: 0%; inhibition at 6.2 µM [22]: 0%; inhibition at 3.1 µM [19]: 99%
11 | Nc1nnc(-c2ccc([N+](=O)[O-])o2)s1 | 95% | 4% | 0% | 0% |  |  | 40% |  | inhibition at 3.1 µM [11]: 0%; inhibition at 6.2 µM [22]: 0%
12 | Nc1nnc(-c2ccc([N+](=O)[O-])o2)o1 |  |  |  |  |  | > 51 µM |  |  | 
13 | Cc1nc(-c2nnc(N)s2)n(C)c1[N+](=O)[O-] |  |  |  |  | > 41000 nM | > 41 µM |  |  | 
14 | Cn1c(-c2nnc(N)s2)nc(N2CCCCC2)c1[N+](=O)[O-] |  |  |  |  |  |  |  |  | inhibition at 30 µM [1]: 3%; inhibition at 90 µM [2]: 41%; inhibition at 10 µM [3]: 0%; inhibition at 90 µM [27]: 0%
15 | Cn1c([N+](=O)[O-])cnc1-c1nnc(NC(=O)CCCC(=O)NC2C(O)OC(CO)C(O)C2O)s1 (centres undefined) | 60% |  |  | 0% |  |  | 0% | 99% | inhibition at 12.5 µM [7]: 0%; inhibition at 12.5 µM [9]: 99%; inhibition at 3.1 µM [13]: 0%; inhibition at 3.1 µM [19]: 20%
